From PubChem
This is a sample that favours compounds with a hit; in the whole collection about 3.1% have one here.
H9c2 TAG inh: reduces triacylglycerol accumulation in H9c2 cells; Nile Red lipid (TAG) fluorescence; cells loaded with 200 µM oleic acid; inhibition, % at 12.5 µM; 230,000 compounds, 0.66% hits;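 active means pattern-corrected inhibition of lipid staining of at least 50% with the nuclear-stain viability signal not falling by more than 50%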;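 further: 0% = DMSO wells and 100% = triacsin C control wells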
T cruzi repl: T. cruzi replication inhibition; T. cruzi beta-gal in NIH3T3, luminescence, 90 h; inhibition, % (no concentration beside the values); 300,000 compounds, 1.4% hits; AID 1885;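 active means mean inhibition across valid replicates above about 55%, limit read from the data; inconclusive means mean below that limit but half or more replicates reach it; inactive means mean below it, under half of replicates reach it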;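 further: signal also drops with host cell toxicity which is not excluded here; 0% = plate median of DMSO wells and 100% = zero luminescence signal; higher percent means less beta-gal luminescence so fewer parasites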
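System – NIH/3T3 host cells with β-galactosidase reporter T. cruzi · Doses – single 50 nL compound addition per well in DMSO · Reagent – 5000 T. cruzi trypomastigotes/well · Medium – Low-serum DMEM with 2% FBS · Timing – ≥90 h infection period, 3 h prior cell attachment · Evaluation – parasite load inhibition, % · Technique – GalScreen luminescence, 60 min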
Calb FLC: affects C. albicans growth with fluconazole. C. albicans CaCi-2 + fluconazole, Alamar Blue growth, 48 h. growth inhibition, % (concentration not given with the values). 300,000 compounds, 0.57% hits. AID 1979;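 active means growth inhibition above about 58% in most replicates, limit read from the data, passing the limit was not always enough; inconclusive means exactly half the replicates above a set limit; inactive means most replicates below a set limit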;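 further: all wells also contain fluconazole at 8 µg/ml as a sub-toxic cotreatment; 0% = median of DMSO wells and 100% = median of geldanamycin control wells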
CSC inhib: blocks cancer stem cells; 300,000 compounds, 1.1% hits; inhibition, % at 7.5 µM; cancer stem cell-like cells viability, luminescence; in the data active means inhibition above about 75%; inconclusive means no clear call, values can overlap the other calls; tested in HMLE shEcad cells
Bfl-1 A1 inh: inhibitors of the anti-apoptotic protein A1, read as caspase activation; caspase activation, % (test concentration not listed); 330,000 compounds, 0.066% hits; MEF A1-2A-BIM cells, Caspase-Glo 3/7 luminescence, 3 h; percent of clofoctol response, vehicle zero; AID 2462;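 active means over half of replicate activation scores above 10%, or exactly half above 10 with the replicate mean above 10; inconclusive means replicate mean below 10 yet half the replicates above 10; inactive means over half of replicates below 10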
Beta cell apopt: blocks beta cell apoptosis; 300,000 compounds, 0.8% hits; INS-1E cytokine-induced death, ATP luminescence, 48 h; percent of positive-control rescue, neutral wells zero; AID 435005; protection from apoptosis, % (test concentration not listed);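 active means Every replicate reaches about 75%, or at least half do and their mean reaches it too, limit read from the data; inconclusive means At least half of replicates reach the limit but their mean does not; inactive means Under half of replicates reach the limit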;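 further: 0% = cytokine-treated negative control wells and 100% = positive control rescue; higher means more ATP so stronger rescue from cytokine killing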
An asterisk follows results filed as active; ? = inconclusive; . = no result given.

SMILES	H9c2 TAG inh	T cruzi repl	Calb FLC	CSC inhib	Bfl-1 A1 inh	Beta cell apopt
COc1cc(NC(=O)CN(C)S(=O)(=O)c2ccc3c(c2)CC(C)N3C(C)=O)cc(OC)c1 (stereo unspecified)	.	4.9	7.3	.	.	.
O=C(NCc1cccnc1)c1ccc([N+](=O)[O-])o1	.	73.6*	32.4	14.9	1.4	-16.7
O=S(=O)(NCC(c1cccnc1)N1CCN(Cc2ccccc2)CC1)c1ccc(Cl)cc1 (stereo unspecified)	17.7	57.7*	0.1	11.3	0.9	0.4
COc1ccc(CCN2CC(C(=O)OCC(=O)N(C)CC(=O)Nc3ccccc3Cl)CC2=O)cc1OC (stereo unspecified)	0.4	.	.	.	.	.
Cc1ccc(C)c(NC(=S)N2CCC(c3nc4ccccc4s3)CC2)c1	.	60.5*	-12.9	7.2	0.2	-7.6
CC(=O)Nc1cccc(NC(=O)c2cccc(-c3ccc(O)cc3)c2)c1	.	-10.2	-3.9	.	-0.2	6.0
Cc1ccc([C@H]2C[C@@H](n3cc(COC(=O)c4ccccc4)nn3)[C@H](O)CN2C(=O)c2cccs2)cc1	-19.7	.	.	.	.	.
OC(COc1ccc2cc(Br)ccc2c1)CN1CCCC1 (stereo unspecified)	.	70.5*	1.7	.	0.3	3.6
O=[N+]([O-])c1ccc(S(=O)(=O)N2CCN(c3ccnc4cc(Cl)ccc34)CC2)cc1	-0.8	59.5*	-23.7	2.1	-0.7	1.8
CCc1ccc(-n2cc(-c3ccc(F)cc3)[n+]3c2SCCC3)cc1	-19.5	56.3*	32.7	-8.2	-1.2	109.7*
C=Cn1ccnc1P(=S)(c1ccc2c(c1)c1ccccc1n2CC)c1nccn1C=C	.	21.4	-7.1	106.2*	0.2	14.7
Cc1ccc(/C=N/NC(=O)c2ccncc2)s1	-1.3	-7.7	-1.4	-2.5	0.5	-6.4
O=C(CSc1nnc(Cn2nnc3ccccc32)o1)N(Cc1ccc(F)cc1)c1ccccc1	.	12.8	9.6	39.8	-0.4	108.7*
Cc1ccc(C(=O)Nc2cccc(-c3cn4ccccc4n3)c2)cc1	-7.6	0.6	93.7*	-3.0	0.5	1.8
CCN(CC)CCN(C(=O)c1ccc(C(=O)c2ccccc2)cc1)c1nc2ccc(OC)cc2s1	10.1	24.4	-1.4	2.0	-1.0	-13.7
COc1ccccc1C(=O)N/C(=C\c1cn(C)c2ccccc12)C(=O)NCCCn1ccnc1	.	0.7	5.6	-18.2	1.5	-0.4
Cc1ccc2nc(-c3cccc(-c4cccc(Cl)c4)c3)c(NCc3ccccc3)n2c1	-25.0	22.4	0.0	?	-0.5	94.3*
O=C(Nc1nnc(-c2ccccn2)o1)c1ccc(Br)cc1	.	-53.3	97.5*	11.0	-6.5	5.9
COc1cc(OC)cc(N(C(=O)C2COc3ccccc3O2)C(C(=O)NC2CCCCC2)c2ccc(O)cc2)c1 (stereo unspecified)	.	18.1	90.5*	13.3	0.9	.
CC(=O)c1cc2cccc(OC3(C)CCN(Cc4ccc5ccccc5c4)C3)c2o1 (stereo unspecified)	-0.7	.	.	.	.	.
O=C(Cc1ccccc1[N+](=O)[O-])OCC(=O)c1ccccc1Br	-1.3	.	.	-14.5	0.6	2.1
CSc1ncccc1C(=O)OCC(=O)Nc1cccc(S(=O)(=O)N2CCOCC2)c1	-6.1	.	.	.	.	.
CC(C)Oc1cccc(C(=O)C2CCCN(Cc3cnn(C(C)C)c3)C2)c1 (stereo unspecified)	.	78.3*	-17.9	6.2	0.5	.
COc1ccc(Br)cc1S(=O)(=O)N1CCCC1	-16.4	9.4	1.5	4.4	-0.2	-1.6
O=C(Nc1ccc(Nc2ccncc2)cc1)c1ccc(Nc2ccnc3ccc([N+](=O)[O-])cc23)cc1[N+](=O)[O-]	.	-1.6	-3.3	26.7	0.6	80.9*
SMILES	H9c2 TAG inh	T cruzi repl	Calb FLC	CSC inhib	Bfl-1 A1 inh	Beta cell apopt
Cc1ccc(NC(=O)CN(C)C(=O)Cn2ncc(Cl)c(Cl)c2=O)cc1	.	-13.5	20.0	110.2*	0.0	-6.1
O=C(CSc1nnc(CN2CCCC2)n1-c1ccccc1)c1ccc2c(c1)OCO2	-5.6	.	.	42.8	0.1	-5.7
COC(=O)[C@@H]1[C@@H](C#N)C2(c3ccccc3-c3ccccc32)N(c2ccc(Cl)cc2)N1C#N	-36.7	-43.0	10.3	104.8*	2.7	-10.1
CC(C)C[C@@H](CNCC(=O)[C@H](C)NC(=O)c1[nH]cnc1C(=O)N[C@H](CN)CC(C)C)NC(=O)c1nc[nH]c1C(=O)N[C@@H](C)C(=O)O	8.3	.	.	.	.	.
Cc1ccnc(NC(=O)c2cccc(S(=O)(=O)N3CCCc4ccccc43)c2)c1	3.4	23.0	4.8	-0.7	-0.5	-36.9
O=C(NC(=S)NNC(=O)c1cccs1)c1ccccc1	-11.9	-4.7	0.2	3.1	-0.7	9.4
CC(C)CC(=O)NC(c1ccccc1Cl)c1c(O)ccc2ccccc12 (stereo unspecified)	.	10.2	6.0	15.6	1.1	-1.5
O=c1cc(-c2ccc(Cl)cc2)oc(=O)[nH]1	1.9	-11.6	-1.7	-0.3	?	-5.7
CCSc1nnc(-c2ccncc2)o1	-3.7	-20.6	-6.4	-7.0	0.0	-7.4
COCCN=C1N[C@@H](c2ccccc2)C(C(=O)OC)=C(C)N1Cc1ccccc1	1.0	26.1	-3.8	-6.2	-0.2	-1.4
Cc1cc(C2CCCCC2)n(O)c(=O)c1	16.3	.	.	104.8*	-0.9	87.8*
Cn1c(NC2CCCCC2)cc(=O)n(C)c1=O	.	-0.9	-4.0	-12.1	1.3	-1.1
O=C(Nc1ccc(F)cc1)Nc1nnc(-c2ccncc2)s1	.	-27.8	-11.2	41.3	-0.8	54.1
COc1ccc(C(C[N+](=O)[O-])C2(c3ccc(OC)c(OC)c3)C(=O)c3ccccc3C2=O)cc1 (stereo unspecified)	.	9.2	-6.5	88.7*	-5.4	-1.6
CCN1CCN(CC(=O)Nc2ccc(S(=O)(=O)N3C(C)CCCC3C)cc2)CC1 (stereo unspecified)	.	57.9*	25.0	-1.9	0.5	-0.9
O=C(Nc1cnn(Cc2c(Cl)cccc2Cl)c1)C(c1ccccc1)c1ccccc1	18.1	55.0*	-1.6	18.0	0.9	20.1
O=C(Nc1ccc(S(=O)(=O)N2CCOCC2)cc1)c1cc(-c2cc(Cl)ccc2O)n[nH]1	42.3	-1.3	-1.4	94.0*	2.0	46.1
O=C(N/N=C/c1c[nH]c2ccccc12)C1CC1(c1ccccc1)c1ccccc1 (stereo unspecified)	.	2.0	-4.3	78.6*	0.4	12.8
COc1cccc(CN2CCN(Cc3cc4ccccc4[nH]3)CC2CCO)c1 (stereo unspecified)	19.8	43.9	6.7	-15.5	?	2.4
COc1ccc(N=Nc2ccc(O)c3ncccc23)cc1	77.3*	45.8	2.5	151.3*	-2.1	103.6*
Cc1ccc(C(=O)NC(=S)Nc2ccc(Oc3ccc(Cl)cc3)cc2)cc1	.	65.3*	7.0	31.3	-0.2	-2.1
O=C1[C@H]2CCC=C[C@H]2[C@H](c2cccc(Br)c2)N1Cc1ccccc1	3.2	.	.	.	.	.
COc1cc(C2CC(c3cccs3)=NN2C(=O)CCl)ccc1OC(F)F (stereo unspecified)	.	61.0*	-5.6	33.7	?	.
Cn1c(=O)[nH]c(=O)c2c1nc(N1CCCC1)n2CCCSc1nc2ccccc2o1	-19.6	12.2	8.1	-10.9	-0.3	2.4
CNC(=S)N(CCCO)Cc1cc2cc3c(cc2[nH]c1=O)OCO3	.	-7.8	-3.6	-12.5	-0.9	-1.3
